ChEMBL document CHEMBL1800048, “Gambogic acid, a natural product inhibitor of Hsp90” (J Nat Prod, 2011)
pIC50: −log10 of the molar value. The source made the active and inactive calls. The rule behind the calls is not given here.

Experiments:
Heat shock protein HSP90 [1] = biological target: T1, Heat shock protein HSP90 (Homo sapiens, UniProt P07900+P08238); experiment: Inhibition of Hsp90 in human MCF7 cells assessed as Raf degradation after 36 hrs by Western blot analysis; assay type: cell-based
Summary of the method: (§1)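 Cells (1×10^6 per dish) were attached overnight, then exposed to the compound for 36 h. […] Extracts (10 µg protein) were Western blotted for Her2, Akt, Raf-1, Hsp90 and Hsp70, with actin as loading control.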

Heat shock protein HSP90 [2] = biological target: T1, Heat shock protein HSP90; experiment: Inhibition of Hsp90 in human MCF7 cells assessed as Her2 degradation after 36 hrs by Western blot analysis; assay type: cell-based; summary of the method: as §1
Heat shock protein HSP90 [3] = biological target: T1, Heat shock protein HSP90; experiment: Binding affinity to human Hsp90 N-terminal domain (1 to 241) expressed in Escherichia coli DE-3 Star cells by SPR analysis
Heat shock protein HSP90 [4] = biological target: T1, Heat shock protein HSP90; experiment: Inhibition of Hsp90 in human SKBR3 cells assessed as Her2 degradation after 36 hrs by Western blot analysis; assay type: cell-based; settings: SK-BR-3
Summary of the method: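 SkBr3 cells (1×10^6 per dish) were attached overnight, then exposed to the compound for 36 h. […] Her2 was Western blotted from 1 µg extract protein, with actin as loading control.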

[5] = Inhibition of Hsp90-mediated [35S]His-tagged HRI maturation in heme-deficient reticulocyte lysate at 50 uM after 45 mins by SDS-PAGE and autoradiography
Summary of the method: (§2)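 [35S]His-tagged wild-type HRI was made by transcription-translation in reticulocyte lysate. Compound or 4% v/v DMSO was added at 20 min, followed by 10 min more. Samples were diluted into 7 volumes of heme-deficient lysate holding the same compound concentration; hemin-supplemented (20 µM) lysate was the reference. After 45 min, HRI was captured on Ni-NTA on ice for 1 h. Maturation was scored by mobility shift on SDS-PAGE and autoradiography.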

[6] = Effect on [35S]His-tagged HRI stability in heme-deficient reticulocyte lysate assessed as loss of [35S]His-tagged HRI at 50 uM after 45 mins by SDS-PAGE and autoradiography
Heat shock protein HSP90 [7] = biological target: T1, Heat shock protein HSP90; experiment: Inhibition of Hsp90 in human HeLa cells assessed as Her2 degradation at 0.01 to 20 uM after 36 hrs by Western blot analysis; assay type: cell-based; summary of the method: as §1
Heat shock protein HSP90 [8] = biological target: T1, Heat shock protein HSP90; experiment: Inhibition of Hsp90 in human MCF7 cells assessed as induction of Hsp90 expression after 36 hrs by Western blot analysis; assay type: cell-based; summary of the method: as §1
Heat shock protein HSP90 [9] = biological target: T1, Heat shock protein HSP90; experiment: Binding affinity to human Hsp90 N-terminal domain (1 to 241) expressed in Escherichia coli DE-3 Star cells by SPR analysis in presence of 20 uM geldanamycin
Heat shock protein HSP90 [10] = biological target: T1, Heat shock protein HSP90; experiment: Inhibition of Hsp90 in human SKBR3 cells assessed as induction of Hsp70 expression after 36 hrs by Western blot analysis; assay type: cell-based; settings: SK-BR-3; summary of the method: as §1
Heat shock protein HSP90 [11] = biological target: T1, Heat shock protein HSP90; experiment: Inhibition of Hsp90 in human HeLa cells assessed as Raf degradation at 0.01 to 20 uM after 36 hrs by Western blot analysis; assay type: cell-based; summary of the method: as §1
Heat shock protein HSP90 [12] = biological target: T1, Heat shock protein HSP90; experiment: Inhibition of Hsp90 in human SKBR3 cells assessed as induction of Hsp90 expression after 36 hrs by Western blot analysis; assay type: cell-based; settings: SK-BR-3; summary of the method: as §1
[13] = biological target: T2, Hsp90 co-chaperone Cdc37 (Homo sapiens) (UniProt Q16543); settings: 50 uM
T2 sequence (whole entry): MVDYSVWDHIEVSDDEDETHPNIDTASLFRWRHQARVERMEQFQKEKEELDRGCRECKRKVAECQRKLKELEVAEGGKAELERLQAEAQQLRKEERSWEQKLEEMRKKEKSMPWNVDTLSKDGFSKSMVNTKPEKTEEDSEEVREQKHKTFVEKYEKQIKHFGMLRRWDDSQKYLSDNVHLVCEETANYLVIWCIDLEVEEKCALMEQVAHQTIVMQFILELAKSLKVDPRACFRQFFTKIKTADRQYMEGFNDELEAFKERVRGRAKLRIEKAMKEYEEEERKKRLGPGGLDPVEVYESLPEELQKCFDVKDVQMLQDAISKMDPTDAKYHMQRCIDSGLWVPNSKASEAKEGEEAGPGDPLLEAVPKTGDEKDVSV

Heat shock protein HSP90 [14] = biological target: T1, Heat shock protein HSP90; experiment: Binding affinity to human Hsp90 C-terminal domain (531 to 732) expressed in Escherichia coli DE-3cstar cells by SPR analysis
Summary of the method: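 Hsp90 N-terminal (aa 1–241) or C-terminal (aa 531–732) domain was expressed in E. coli, Ni-NTA purified, His-tag TEV-cleaved, then gel-filtered and biotinylated for SPR. Analyte was injected in 10 mM PIPES pH 7.4, 300 mM NaCl, 2% DMSO at 15 µL/min, 25 °C. […] Triplicates; ka, kd and KD were derived from fits.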

Heat shock protein HSP90 [15] = biological target: T1, Heat shock protein HSP90; experiment: Inhibition of Hsp90 in human MCF7 cells assessed as Akt degradation after 36 hrs by Western blot analysis; assay type: cell-based; summary of the method: as §1
[16] = Inhibition of Hsp90-dependent refolding of luciferase in reticulocyte lysate by microplate reader
Heat shock protein HSP90 [17] = biological target: T1, Heat shock protein HSP90; experiment: Inhibition of Hsp90 in human SKBR3 cells assessed as Akt degradation after 36 hrs by Western blot analysis; assay type: cell-based; settings: SK-BR-3; summary of the method: as §1
Heat shock protein HSP90 [18] = biological target: T1, Heat shock protein HSP90; experiment: Inhibition of Hsp90 in human HeLa cells assessed as Akt degradation at 0.01 to 20 uM by Western blot analysis; assay type: cell-based; summary of the method: as §1
HeLa = experiment: Antiproliferative activity against human HeLa cells assessed as inhibition of cell growth after 72 hrs by cell titer 96 assay; assay type: functional
Summary of the method: (§3)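 Cells seeded at 2000/well and left to attach overnight. HeLa was grown in MEM with non-essential amino acids, 2 mM glutamine and 10% FBS. SkBr3 was grown in DMEM/F12 (1:1) with penicillin/streptomycin and 10% FBS. Varying compound concentrations or 1% DMSO vehicle were added for 72 h at 37 °C. Tetrazolium reagent was added for 1 h, then A490 read; viability expressed as % of DMSO wells.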

Heat shock protein HSP90 [19] = biological target: T1, Heat shock protein HSP90; experiment: Inhibition of Hsp90 in human SKBR3 cells assessed as Raf degradation after 36 hrs by Western blot analysis; assay type: cell-based; settings: SK-BR-3; summary of the method: as §1
SK-BR-3 = experiment: Antiproliferative activity against human SKBR3 cells assessed as inhibition of cell growth after 72 hrs by cell titer 96 assay; assay type: functional; settings: SK-BR-3, 72 h; summary of the method: as §3
Heat shock protein HSP90 [20] = biological target: T1, Heat shock protein HSP90; experiment: Binding affinity to human full length Hsp90 expressed in insect Sf9 cells by SPR analysis
Summary of the method: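 Full-length human Hsp90β from baculovirus-infected Sf9 cells was amine-coupled by EDC/NHS to a carboxyl SPR chip (about 2000 RU). Compound at 1.0–50 µM was injected in 10 mM PIPES pH 7.4, 300 mM NaCl, 2% DMSO at 15 µL/min, 25 °C. Measured in triplicate; ka, kd and KD were derived from curve fits.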

Heat shock protein HSP90 [21] = biological target: T1, Heat shock protein HSP90; experiment: Inhibition of Hsp90 in human MCF7 cells assessed as induction of Hsp70 expression after 36 hrs by Western blot analysis; assay type: cell-based; summary of the method: as §1
[22] = Inhibition of Hsp90-mediated [35S]His-tagged HRI maturation in heme-deficient reticulocyte lysate at 400 uM after 45 mins by SDS-PAGE and autoradiography; summary of the method: as §2
[23] = Effect on [35S]His-tagged HRI stability in heme-deficient reticulocyte lysate assessed as loss of [35S]His-tagged HRI at 400 uM after 45 mins by SDS-PAGE and autoradiography
[24] = Effect on [35S]His-tagged HRI stability in heme-deficient reticulocyte lysate assessed as loss of [35S]His-tagged HRI at 4 mM after 45 mins by SDS-PAGE and autoradiography
Summary of the method: (§4)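 Wild-type [35S]His-tagged HRI made by coupled transcription-translation in reticulocyte lysate with [35S]methionine. Compound or DMSO (4% v/v) added after 20 min, then 10 min more. Sample diluted into 7 volumes of heme-deficient lysate (hemin 20 µM as reference) holding the same compound level, 45 min. HRI pulled down on NTA-Ni resin, 1 h on ice. SDS-PAGE and autoradiography; mobility shift and band densitometry as % of minus-heme control.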

[25] = Inhibition of Hsp90-mediated [35S]His-tagged HRI maturation in heme-deficient reticulocyte lysate at 4 mM after 45 mins by SDS-PAGE and autoradiography; summary of the method: as §4
[26] = Inhibition of Hsp90-mediated [35S]His-tagged HRI maturation in heme-deficient reticulocyte lysate at 80 uM after 45 mins by SDS-PAGE and autoradiography; summary of the method: as §4
[27] = biological target: T2, Hsp90 co-chaperone Cdc37 (Homo sapiens); experiment: Inhibition of Cdc37 interaction with heme-regulated [35S]His-tagged eIF2alpha K199R mutant kinase in reticulocyte lysate assessed as coadsorbed Cdc37 at 80 uM after 40 mins by SDS-PAGE and Western blot analysis
Summary of the method: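 His-tagged kinase-dead HRI K199R made by TnT in reticulocyte lysate with [35S]methionine. After 10 min of synthesis, compound or DMSO (4% v/v) added, then 40 min more. Immunoadsorbed with anti-His-tag antibody on anti-mouse-IgG agarose. Washed four times in 10 mM PIPES pH 7.2, 100 mM NaCl. Co-adsorbed Hsp90, Hsp70 and Cdc37 read by SDS-PAGE and Western blot; plasmid-free lysate as nonspecific control.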

[28] = Effect on [35S]His-tagged HRI stability in heme-deficient reticulocyte lysate assessed as loss of [35S]His-tagged HRI at 80 uM after 45 mins by SDS-PAGE and autoradiography; summary of the method: as §4
[29] = biological target: T2, Hsp90 co-chaperone Cdc37 (Homo sapiens); settings: 100 uM
[30] = Effect on [35S]His-tagged HRI stability in heme-deficient reticulocyte lysate assessed as loss of [35S]His-tagged HRI at 100 uM after 45 mins by SDS-PAGE and autoradiography
[31] = Inhibition of Hsp90-mediated [35S]His-tagged HRI maturation in heme-deficient reticulocyte lysate at 100 uM after 45 mins by SDS-PAGE and autoradiography; summary of the method: as §2
[32] = biological target: Hsp90 co-chaperone Cdc37 (Homo sapiens) (UniProt Q16543); settings: 20 mM
[33] = Inhibition of Hsp90-mediated [35S]His-tagged HRI maturation in heme-deficient reticulocyte lysate at 20 mM after 45 mins by SDS-PAGE and autoradiography; summary of the method: as §4
[34] = Effect on [35S]His-tagged HRI stability in heme-deficient reticulocyte lysate assessed as loss of [35S]His-tagged HRI at 20 mM after 45 mins by SDS-PAGE and autoradiography; summary of the method: as §4

## CC(C)=CCC[C@]1(C)C=Cc2c(O)c3c(c(CC=C(C)C)c2O1)O[C@]12C(=C[C@@H]4C[C@H]1C(C)(C)O[C@@]2(C/C=C(/C)C(=O)O)C4=O)C3=O [GAMBOGIC ACID]
Heat shock protein HSP90 [1]
  inhibition: Dose-dependent effect
Heat shock protein HSP90 [2]
  inhibition: Dose-dependent effect
Heat shock protein HSP90 [3]
  Kd: 7600 nM
Heat shock protein HSP90 [4]
  inhibition: Dose-dependent effect
[5]
  inhibition: inactive
[6]
  Activity: 10%
Heat shock protein HSP90 [7]
  inhibition: Active
Heat shock protein HSP90 [8]
  inhibition: Dose-dependent effect
Heat shock protein HSP90 [9]
  Kd: 7000 nM
Heat shock protein HSP90 [10]
  inhibition: Dose-dependent effect
Heat shock protein HSP90 [11]
  inhibition: Active
Heat shock protein HSP90 [12]
  inhibition: Dose-dependent effect
[13]
  Activity: inactive
Heat shock protein HSP90 [14]
  Activity: inactive
Heat shock protein HSP90 [15]
  inhibition: Dose-dependent effect
[16]
  pIC50: 5.70
Heat shock protein HSP90 [17]
  inhibition: Dose-dependent effect
Heat shock protein HSP90 [18]
  inhibition: Active
HeLa
  GI50: 1500 nM
Heat shock protein HSP90 [19]
  inhibition: Dose-dependent effect
SK-BR-3
  GI50: 800 nM
Heat shock protein HSP90 [20]
  Kd: 9800 nM
Heat shock protein HSP90 [21]
  inhibition: Dose-dependent effect

## CO[C@H]1[C@H](OC(=O)c2ccc(C)[nH]2)[C@H](O)[C@@H](Oc2ccc3c(O)c(NC(=O)c4c[nH]c(C(=O)Nc5c(O)c6ccc(O[C@H]7OC(C)(C)[C@@H](OC)[C@H](OC(=O)c8ccc(C)[nH]8)[C@@H]7O)c(C)c6oc5=O)c4C)c(=O)oc3c2C)OC1(C)C
[22]
  inhibition: Active
[23]
  Activity: 80%

## CO[C@@H]1[C@@H](OC(N)=O)[C@@H](O)[C@H](Oc2ccc3c(O)c(NC(=O)c4ccc(O)c(CC=C(C)C)c4)c(=O)oc3c2C)OC1(C)C
[24]
  Activity: 90%
[25]
  inhibition: Active

## COC1=C2C[C@@H](C)C[C@H](OC)[C@H](O)[C@@H](C)/C=C(\C)[C@H](OC(N)=O)[C@@H](OC)/C=C\C=C(/C)C(=O)NC(=CC1=O)C2=O
[26]
  inhibition: Active
[27]
  Activity: Active
[28]
  Activity: 0%

## CC1=C(O)C(=O)C=C2C1=CC=C1[C@@]2(C)CC[C@@]2(C)[C@@H]3C[C@](C)(C(=O)O)CC[C@]3(C)CC[C@]12C [CELASTROL]
[29]
  Activity: inactive
[30]
  Activity: 40%
[16]
  pIC50: 4.70
[31]
  inhibition: Active

## SODIUM MOLYBDATE
[32]
  Activity: Active
[33]
  inhibition: Active
[34]
  Activity: 10%
